This passage reports EC50 and Activity results from ChEMBL document CHEMBL4354849, “[1,2,5]Oxadiazolo[3,4-b]pyrazine-5,6-diamine Derivatives as Mitochondrial Uncouplers for the Potential Treatment of Nonalcoholic Steatohepatitis” (J Med Chem, 2020).

Calls of active or inactive are those of the source. The rule behind the calls is not given here.

The nature of data set [1]: Induction of mitochondrial uncoupling in rat L6 cells assessed as oxygen consumption rate measured over 90 mins by oxygen consumption rate by seahorse assay. Format: mitochondria, Mitochondria.
The test system of data set [2] is L6. The data set can be described thus: Induction of mitochondrial uncoupling in rat L6 cells assessed as oxygen consumption rate up to 50 uM measured over 90 mins by oxygen consumption rate by seahorse assay relative to <= 50 uM BAM15. Particulars: Mitochondria. In short, it runs like this:
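L6 rat myoblasts were seeded at 3.5 × 10⁴ cells/well and left to adhere overnight. Medium was switched to unbuffered DMEM with pyruvate and glutamine, pH 7.4, and cells were equilibrated 1 h at 37°C without CO₂. One concentration per well, 2 wells per condition, OCR followed over 90 min. The first three post-injection readings were averaged to build the dose curve. AUC above baseline was expressed relative to BAM15 run on each plate; EC50 came from a Hill fit with the bottom fixed at 100% baseline.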

Data set [3] deals with Mus musculus. Description: Improvement in liver fibrosis in Stelic C57BL/6 mouse model of streptozotocin-induced NASH assessed as effect on liver Cd146 mRNA expression at 10 mg/kg/day, po for 21 days. Format: functional, organism-based.
Data set [4] relates to Mus musculus. The data set can be described thus: Improvement in liver fibrosis in Stelic C57BL/6 mouse model of streptozotocin-induced NASH assessed as liver fibrosis score at 10 mg/kg/day, po for 21 days by Picrosirius ed staining based assay (reference value: 0.91 +/- 0.25). Format: functional.
In data set [5] the test system is Mus musculus. The data set can be described thus: Effect on food intake in Stelic C57BL/6 mouse model of streptozotocin-induced NASH assessed as reduction in food intake at 10 mg/kg/day, po for 21 days. Format: ADME, organism-based. Details: scale not given: the % may be the effect or the level left. Particulars: in vivo, 504 h.
In data set [6] the test system is Mus musculus. Description: Improvement in liver fibrosis in Stelic C57BL/6 mouse model of streptozotocin-induced NASH assessed as increase in plasma cholesterol at 10 mg/kg/day, po for 21 days. In kind it is functional, organism-based.
Data set [7] concerns Mus musculus. Description: Induction of hyperglycemia in Stelic C57BL/6 mouse model of streptozotocin-induced NASH at 10 mg/kg/day, po for 21 days. In kind it is organism-based. Particulars: in vivo, 504 h.
Data set [8] relates to Mus musculus. The data set can be described thus: Effect on ballooning in Stelic C57BL/6 mouse model of streptozotocin-induced NASH at 10 mg/kg/day, po for 21 days. Format: ADME, organism-based. The settings on record: in vivo, 504 h.
Data set [9] concerns Mus musculus. Description: Improvement in liver fibrosis in Stelic C57BL/6 mouse model of streptozotocin-induced NASH assessed as reduction in plasma triglyceride at 10 mg/kg/day, po for 21 days. In kind it is functional, organism-based.
The test system of data set [10] is Mus musculus. Description: Improvement in liver fibrosis in Stelic C57BL/6 mouse model of streptozotocin-induced NASH assessed as NAS score at 10 mg/kg/day, po for 21 days (reference value: 4.6 +/- 0.7). Format: functional.
Data set [11] has as its system Mus musculus. Description: Effect on body weight in Stelic C57BL/6 mouse model of streptozotocin-induced NASH at 10 mg/kg/day, po for 21 days. Format: ADME, organism-based. The settings on record: in vivo, 504 h.
Data set [12] concerns Mus musculus. The data set can be described thus: Improvement in liver fibrosis in Stelic C57BL/6 mouse model of streptozotocin-induced NASH assessed as effect on plasma AST level at 10 mg/kg/day, po for 21 days. Format: functional, organism-based.
In data set [13] the test system is Mus musculus. The data set can be described thus: Effect on liver weight in Stelic C57BL/6 mouse model of streptozotocin-induced NASH at 10 mg/kg/day, po for 21 days. In kind it is ADME, organism-based. The settings on record: in vivo, 504 h.
Data set [14] concerns Mus musculus. The data set can be described thus: Improvement in liver fibrosis in Stelic C57BL/6 mouse model of streptozotocin-induced NASH assessed as effect on liver Gfap mRNA expression at 10 mg/kg/day, po for 21 days. Format: functional, organism-based.

In the case of `Fc1cc(F)c(Nc2nc3nonc3nc2Nc2c(F)cc(F)cc2F)c(F)c1`, the concentration giving a half-maximal response (EC50) in [1] came out at 1100 nM. As for `CCOc1ccccc1Nc1nc2nonc2nc1Nc1ccccc1F`, the Activity in data set [2] was 15%. Further, in data set [1], the concentration giving a half-maximal response (EC50) is 5600 nM. On to `Fc1ccccc1Nc1nc2nonc2nc1Nc1ccccn1`, for which the Activity in data set [2] turned out to be 20%. The EC50 in data set [1] was found to be 9000 nM. Take `Fc1ccccc1Nc1nc2nonc2nc1Nc1cccc(C(F)(F)F)c1F`: in [1], the EC50 was less than 370 nM.

Regarding `Fc1cc(F)cc(Nc2nc3nonc3nc2Nc2cc(F)cc(F)c2)c1`, the EC50 in [1] is less than 1000 nM. Same read-out and setting: the value for `Fc1ccccc1Nc1nc2nonc2nc1Nc1cccc(C(F)(F)F)c1` was less than 1000 nM. Regarding `Cc1ccccc1Nc1nc2nonc2nc1Nc1ccccc1F`, the Activity in [2] amounted to 58%. In data set [1], the concentration giving a half-maximal response (EC50) stood at 1100 nM. Taken in the same sequence, the figures for `Fc1ccc(Nc2nc3nonc3nc2Nc2ccccc2F)c(F)c1` were 22% and 300 nM. For `Fc1ccccc1Nc1nc2nonc2nc1NCCC(F)(F)F`, the EC50 in data set [1] is more than 100000 nM. For the compound `Cc1ccc(Nc2nc3nonc3nc2Nc2ccc(C)cc2)cc1`, the Activity in data set [2] amounted to 59%. For the same compound, the 50% effective concentration (EC50) in data set [1] is more than 20000 nM. On to `CCCc1nc2c(C)cc(-c3nc4ccccc4n3C)cc2n1Cc1ccc(-c2ccccc2C(=O)O)cc1` [TELMISARTAN], for which the result in data set [3], in [12] and in data set [14] was inactive. In addition, the Activity is 0.6 in [4]; 23% in data set [5]; “Toxic” in [7]; “Non-Toxic” in [8]; 2.9 in data set [10]; “Toxic” in data set [11]. Moreover, the Activity entry in data set [13] was “Toxic”. For the same compound, the outcome in data set [6] and in data set [9] was Active. On to `CCOc1ccc(Nc2nc3nonc3nc2Nc2ccccc2F)cc1`, for which the EC50 in data set [1] was found to be 3800 nM. As to `Fc1ccccc1Nc1nc2nonc2nc1Nc1cccc(OC(F)(F)F)c1`, the Activity in data set [2] turned out to be 8%. Besides, the EC50 in data set [1] stood at 600 nM. As to `Fc1ccccc1Nc1nc2nonc2nc1Nc1ccccc1C(F)(F)F`, in [2], the Activity came out at 57%. In addition, in data set [1], the EC50 worked out at 1400 nM.

On to `COc1cccc(Nc2nc3nonc3nc2Nc2ccccc2F)c1`, for which the EC50 in data set [1] came to 830 nM. On to `Fc1ccccc1Nc1nc2nonc2nc1Nc1ccccc1`, for which the Activity in data set [2] came to 65%. The EC50 in [1] came to 2200 nM. As to `Fc1ccccc1Nc1nc2nonc2nc1Nc1ccc(OC(F)(F)F)cc1`, the EC50 in data set [1] amounted to 1300 nM. In the case of `COc1ccc(Nc2nc3nonc3nc2Nc2ccc(OC)cc2)cc1`, in [2], the Activity was found to be 14%. In addition, the EC50 in data set [1] was more than 100000 nM. Turning to `O=C(Nc1ccc(Nc2nc3nonc3nc2Nc2ccccc2F)cc1)C(F)(F)F`, the 50% effective concentration (EC50) in [1] is 4100 nM. Turning to `Fc1ccccc1Nc1nc2nonc2nc1Nc1cc(C(F)(F)F)cc(C(F)(F)F)c1`, in data set [1], the EC50 was less than 370 nM. With `Cc1ccccc1Nc1nc2nonc2nc1Nc1ccccc1C`, the EC50 in data set [1] amounted to 2300 nM. In the case of `Fc1cc(Br)ccc1Nc1nc2nonc2nc1Nc1ccc(Br)cc1F`, the EC50 in data set [1] was less than 3000 nM. `Fc1cc(Nc2nc3nonc3nc2Nc2ccc(C(F)(F)F)c(F)c2)ccc1C(F)(F)F`: the EC50 in data set [1] is 1700 nM. Same read-out and setting: the result for `Cc1ccc(Nc2nc3nonc3nc2Nc2ccc(C)c(C)c2)cc1C` reads more than 100000 nM; that for `Fc1cc(I)ccc1Nc1nc2nonc2nc1Nc1ccc(I)cc1F`, 8800 nM; that for `Fc1cc(C(F)(F)F)ccc1Nc1nc2nonc2nc1Nc1ccc(C(F)(F)F)cc1F`, less than 1000 nM. For the compound `Fc1ccccc1Nc1nc2nonc2nc1NC1CCCCC1`, in data set [1], the EC50 worked out at 13400 nM.

Consider `Cc1ccc(Nc2nc3nonc3nc2Nc2ccccc2F)cc1`, for which the EC50 in [1] worked out at 2100 nM.

Turning to `COc1ccc(Nc2nc3nonc3nc2Nc2ccccc2F)cc1`, in data set [2], the Activity was found to be 52%. In addition, the EC50 in data set [1] came to 1600 nM. For the compound `FC(F)(F)c1cc(Nc2nc3nonc3nc2Nc2cc(C(F)(F)F)cc(C(F)(F)F)c2)cc(C(F)(F)F)c1`, the EC50 in data set [1] amounted to 6100 nM.

As for `Fc1ccc(C(F)(F)F)cc1Nc1nc2nonc2nc1Nc1cc(C(F)(F)F)ccc1F`, the EC50 in data set [1] was less than 1000 nM.

`Cc1cccc(Nc2nc3nonc3nc2Nc2ccccc2F)c1`: the EC50 in data set [1] is 1500 nM.

Take `COc1cccc(Nc2nc3nonc3nc2Nc2cccc(OC)c2)c1`: the Activity in data set [2] turned out to be 43%. The EC50 in data set [1] was more than 100000 nM.

For `Fc1ccccc1Nc1nc2nonc2nc1Nc1cccc(F)c1F`, the Activity in [2] is 15%. Further, the EC50 in data set [1] is 500 nM. Taken in the same sequence, the figures for `CCOc1cccc(Nc2nc3nonc3nc2Nc2ccccc2F)c1` were 28% and 2200 nM.

For `FC(F)(F)Oc1cccc(Nc2nc3nonc3nc2Nc2cccc(OC(F)(F)F)c2)c1`, the Activity in [2] came to 53%. In addition, the EC50 in data set [1] amounted to 1100 nM. `FC(F)(F)c1ccccc1Nc1nc2nonc2nc1Nc1ccccc1C(F)(F)F`: the Activity in [2] amounted to 39%. In addition, the EC50 in [1] was determined as 1000 nM. As to `Fc1ccc(Nc2nc3nonc3nc2Nc2ccccc2F)cc1`, in [2], the Activity is 65%. The EC50 in [1] worked out at 2300 nM. Taken in the same sequence, the figures for `FC(F)(F)c1cccc(Nc2nc3nonc3nc2Nc2cccc(C(F)(F)F)c2)c1` were 28% and 700 nM. Consider `CCc1ccc(Nc2nc3nonc3nc2Nc2ccc(CC)cc2)cc1`, for which the EC50 in [1] was determined as 3900 nM. Regarding `C1CCC(Nc2nc3nonc3nc2NC2CCCC2)C1`, in data set [2], the Activity stood at 20%. Also, the EC50 in [1] is 45000 nM. Turning to `FC(F)(F)Oc1ccc(Nc2nc3nonc3nc2Nc2ccc(OC(F)(F)F)cc2)cc1`, the Activity in data set [2] was found to be 14%. The EC50 in data set [1] is less than 5000 nM. With `CCOc1cccc(Nc2nc3nonc3nc2Nc2cccc(OCC)c2)c1`, the Activity in data set [2] was 45%. Further, the EC50 in [1] turned out to be 10100 nM.

Take `Fc1ccccc1Nc1nc2nonc2nc1Nc1ccc(C(F)(F)F)cc1`: the EC50 in data set [1] was 270 nM. As to `FC(F)(F)Oc1ccc(Nc2nc3nonc3nc2Nc2ccc(OC(F)(F)F)c(Br)c2)cc1Br`, the EC50 in data set [1] was 2200 nM.

Consider `Oc1ccc(F)c(Nc2nc3nonc3nc2Nc2ccccc2F)c1`, for which, in [2], the Activity amounted to 45%. Moreover, the concentration for a half-maximal effect (EC50) in data set [1] is 30000 nM. Turning to `Cc1cccc(Nc2nc3nonc3nc2Nc2cccc(C)c2)c1`, the Activity in data set [2] was determined as 22%. Moreover, in data set [1], the EC50 stood at 2100 nM. With `Fc1ccccc1Nc1nc2nonc2nc1Nc1ccccc1OC(F)(F)F`, the Activity in data set [2] is 67%. Further, the EC50 in data set [1] was 1700 nM.

The EC50 is the concentration that produces a half-maximal response.
